Active and inactive are the calls of the source.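 Rule for the calls: active = parasite growth inhibition of at least 50% in red blood cells; inactive = the rest.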
system: P. falciparum 3D7 in RBCs, 3H-hypoxanthine incorporation, 48 h; assay: P. falciparum growth inhibition in erythrocytes, late-stage follow-up, P. falciparum M1AAP inhibitor project, cell-based, radiolabel readout, RBCs (AID 463209); settings: at 10 µM; stronger effect = higher value
In short: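 Assay system: Plasmodium falciparum clone 3D7 in human red blood cells | Buffer or medium: Hypoxanthine-free RPMI medium with 10% serum | Compound: 10 µM single dose | Schedule: 48 h at 37 °C, low-oxygen gas mix | Signal: 3H beta counting after harvest | Measure: % growth inhibition versus vehicle control | Benchmarks: Uninfected RBCs, vehicle-only parasites | Repeats: 6–9 replicates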

Row | Compound | inhibition
1 | O=C(O)CCC(=O)N1N=C(c2c(-c3ccccc3)c3cc(Cl)ccc3[nH]c2=O)CC1c1ccco1 (stereo not drawn) | 0% (inactive)
2 | CC(=O)N1N=C(c2c(O)n(C)c(=O)n(C)c2=O)CC1c1ccccc1 (stereo not drawn) | 2% (inactive)
3 | O=C(NCc1cccc(F)c1)C1CCN(S(=O)(=O)Cc2ccccc2)CC1 | 15% (inactive)
4 | O=C(Nn1c(C2CCC2)nc2ccccc2c1=O)c1cccs1 | 8% (inactive)
5 | O=C(NCCC1=CCCCC1)C1CCN(S(=O)(=O)c2ccc(Br)s2)CC1 | 0% (inactive)
6 | COc1ccccc1-c1nc2ccccc2c(=O)n1NC(=O)c1cccs1 | 4% (inactive)
7 | O=C1N=c2ccccc2=C1c1sc(=S)n(NC(=O)c2cccc(O)c2)c1O | 0% (inactive)
8 | O=C(NCc1ccco1)C1CCCN(S(=O)(=O)c2cccc3nonc23)C1 (stereo not drawn) | 0% (inactive)
9 | O=C1/C(=C/c2cccs2)SC(=S)N1NS(=O)(=O)c1ccccc1 | 1% (inactive)
10 | COc1ccc(OC)c(/C=C2\SC(=S)N(C(C(=O)O)c3ccccc3)C2=O)c1 (stereo not drawn) | 3% (inactive)
11 | COc1ccc(C2CC(c3c(-c4ccccc4)c4cc(Cl)ccc4[nH]c3=O)=NN2C(=O)CCC(=O)O)cc1 (stereo not drawn) | 0% (inactive)
12 | O=C1N=c2ccccc2=C1c1sc(=S)n(NC(=O)c2ccccc2)c1O | 6% (inactive)
13 | O=C(O)CCC(=O)N1N=C(c2c(-c3ccccc3)c3cc(Cl)ccc3[nH]c2=O)CC1c1cccs1 (stereo not drawn) | 0% (inactive)

Reference: PubChem BioAssay AID463209 (The Scripps Research Institute Molecular Screening Center, 2010)
